According to publication PMC6036231 (Journal of immunology (Baltimore, Md. : 1950), 2018):

Tests used:
PGE2-treated THP-1 cells = experiment: Real-time chemotaxis; type: cell-based, human
Outline: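 THP-1 cultured overnight with PGE2. Where stated, pre-incubated 15 min at room temperature with DMSO or 1 µM final antagonist. TAXIScan: 1 h migration at 37°C along gradients from 1 µl of 1 or 10 µM chemokine (1 µM CCL2 reference; no-stimulus basal). Frames every minute; cells tracked manually. FMI = y-axis distance/accumulated distance. Triplicate or quadruplicate runs per stimulus.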

primary human monocytes = experiment: Real-time chemotaxis; type: cell-based; details: 1 μM ML145
Outline: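 Monocytes isolated from healthy donor blood by negative selection (RosetteSep). Pre-incubated 15 min at room temperature in buffer with DMSO vehicle or 1 µM final antagonist. TAXIScan: 1 h migration at 37°C along gradients formed by 1 µl chemokine; no-stimulus basal. Images every minute; individual cells tracked manually; FMI parallel to gradient calculated per cell.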

3xHA-GPR35 = 3xHA-GPR35 (Homo sapiens, UniProt Q9HC97); experiment: GPR35 endocytosis assay, L1.2 clone 23; type: cell-based; details: 37°C, 15 minutes
Outline: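 L1.2 clone stably expressing N-terminal 3xHA-GPR35 (G418 1 mg/ml selection, limiting-dilution cloning), 2 x 10^6 cells/ml in RPMI/0.1% BSA. Mixed with equal volume of buffer holding agonist (20, 10 or 2 µM reference agonist; 2 µM chemokine) or DMSO vehicle. Incubated 15 min at 4°C (basal) and 37°C (endocytosis). Surface receptor by flow cytometry: anti-HA (10 µg/ml), FITC secondary, TO-PRO3.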

human GPR35a [1] = target: T1, human GPR35a (Homo sapiens, UniProt Q9HC97); experiment: Inositol phosphate assay, GPR35a with Gq-Gi1/2 chimera; type: cell-based; details: 30 minutes
human GPR35a [2] = target: T1, human GPR35a; experiment: Inositol phosphate assay, GPR35a with Gq-G13 chimera; type: cell-based; details: 30 minutes
GPR35b = GPR35b (Homo sapiens, UniProt Q9HC97); experiment: Inositol phosphate assay, GPR35b with Gq-Gi1/2 chimera; type: cell-based; details: 30 minutes
rat GPR35 = rat GPR35 (Rattus norvegicus, UniProt Q33BM1); experiment: BRET β-arrestin-2 recruitment assay, HEK293T cells, rat GPR35; type: cell-based
mouse GPR35 = mouse GPR35 (Mus musculus, UniProt Q9ES90); experiment: BRET β-arrestin-2 recruitment assay, HEK293T cells, mouse GPR35; type: cell-based
Outline: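 HEK293T cells transiently transfected with polyethylenimine to co-express mouse GPR35 and β-arrestin-2, used 48 h after transfection. β-arrestin-2 recruitment read by bioluminescence resonance energy transfer.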

THP-1 cells = experiment: Real-time chemotaxis; type: cell-based, human; details: resting THP-1
Outline: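 Resting THP-1 cells kept at 0.5 x 10^6/ml in supplemented RPMI 1640 with 10% FBS at 37°C, 5% CO2. TAXIScan: 1 h migration at 37°C along gradients from 1 µl of 1 µM or 10 µM chemokine (1 µM CCL2 reference); no-stimulus basal. Frames every minute; manual tracking. FMI = y-axis distance/accumulated distance. Pooled from 3 experiments, 3 movies per condition.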

[3] = target: T2, recombinant human chymase (Homo sapiens, UniProt P23946); experiment: Chemokine digestion with chymase, SDS-PAGE; type: biochemical; details: 18hr incubation, 37°C
T2 sequence (P23946 22-247): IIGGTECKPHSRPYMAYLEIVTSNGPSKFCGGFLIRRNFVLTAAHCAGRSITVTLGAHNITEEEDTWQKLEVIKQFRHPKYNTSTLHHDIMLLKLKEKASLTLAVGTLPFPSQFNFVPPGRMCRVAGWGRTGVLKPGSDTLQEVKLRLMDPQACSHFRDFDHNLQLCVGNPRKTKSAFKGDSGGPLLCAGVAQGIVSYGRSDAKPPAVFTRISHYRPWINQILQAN
Outline: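 20 µg chemokine in 100 mM Tris-HCl pH 7.8, 10 mM CaCl2, split; one half given 0.1-0.4 µg chymase; both 18 h at 37°C. Samples in Tris-glycine SDS buffer heated 95°C 10 min, run on 4-12% Bis-Tris gels at 150 V for 50 min. Fixed in 25% isopropanol/10% acetic acid, stained with 0.25% Coomassie G-250 2 h, destained overnight; n=3.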

CCR1 = target: T3, CCR1 (Homo sapiens, UniProt P32246); experiment: Boyden chamber chemotaxis, CCR1 transfectants; type: cell-based; details: cleaved versus uncleaved chemokine
T3 sequence (P32246 1-355): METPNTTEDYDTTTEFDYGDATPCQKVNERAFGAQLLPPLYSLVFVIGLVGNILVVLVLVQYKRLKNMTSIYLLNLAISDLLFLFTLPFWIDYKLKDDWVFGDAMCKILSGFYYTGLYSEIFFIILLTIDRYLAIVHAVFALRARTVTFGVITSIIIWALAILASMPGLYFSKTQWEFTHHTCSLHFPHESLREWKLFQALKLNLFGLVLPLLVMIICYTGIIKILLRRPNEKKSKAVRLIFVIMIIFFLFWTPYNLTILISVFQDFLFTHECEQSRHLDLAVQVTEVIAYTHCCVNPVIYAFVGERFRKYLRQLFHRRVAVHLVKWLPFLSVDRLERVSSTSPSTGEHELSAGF
Outline: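 Chemokine digested for 18 h at 37°C with 0.1-0.4 µg recombinant human chymase in 100 mM Tris-HCl (pH 7.8), 10 mM CaCl2; undigested half incubated alongside. Cleaved and uncleaved forms tested on CCR1 transfectants in 96-well Boyden chambers: 5 h migration, 37°C, 5% CO2. Migrated cells quantified by ATP luminescence (Cell Titer-Glo); chemotactic index = response/buffer-alone basal; n=3.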

3xHA-GPR35, sequence (Q9HC97 whole entry): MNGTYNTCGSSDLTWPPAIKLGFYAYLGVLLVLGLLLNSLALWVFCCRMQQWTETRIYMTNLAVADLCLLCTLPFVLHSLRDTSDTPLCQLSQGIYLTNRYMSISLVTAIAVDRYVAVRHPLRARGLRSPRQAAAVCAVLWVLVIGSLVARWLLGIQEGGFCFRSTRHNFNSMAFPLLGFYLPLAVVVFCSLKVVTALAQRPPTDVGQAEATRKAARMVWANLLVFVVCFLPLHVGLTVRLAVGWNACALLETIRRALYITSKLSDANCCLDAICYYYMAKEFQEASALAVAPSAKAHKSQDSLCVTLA
T1 sequence (Q9HC97 whole entry): as above
rat GPR35, sequence (Q33BM1 1-306): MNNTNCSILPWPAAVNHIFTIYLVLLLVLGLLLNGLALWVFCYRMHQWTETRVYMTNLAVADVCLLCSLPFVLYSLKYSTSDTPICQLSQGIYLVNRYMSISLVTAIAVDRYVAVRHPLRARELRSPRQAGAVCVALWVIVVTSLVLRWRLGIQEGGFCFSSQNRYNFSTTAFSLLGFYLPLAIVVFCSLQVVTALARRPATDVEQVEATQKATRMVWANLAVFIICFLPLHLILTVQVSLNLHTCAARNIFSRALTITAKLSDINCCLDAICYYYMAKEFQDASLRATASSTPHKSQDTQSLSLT
mouse GPR35, sequence (Q9ES90 whole entry): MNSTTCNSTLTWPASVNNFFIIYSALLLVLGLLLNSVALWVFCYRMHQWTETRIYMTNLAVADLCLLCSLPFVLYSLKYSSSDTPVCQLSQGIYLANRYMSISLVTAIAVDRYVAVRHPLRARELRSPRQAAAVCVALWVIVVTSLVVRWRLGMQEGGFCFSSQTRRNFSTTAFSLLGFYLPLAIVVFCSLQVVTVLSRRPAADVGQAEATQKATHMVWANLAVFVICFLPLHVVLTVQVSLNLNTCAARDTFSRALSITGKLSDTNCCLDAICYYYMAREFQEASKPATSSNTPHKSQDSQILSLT
GPR35b, sequence (Q9HC97 1-340 isoform Q9HC97-2): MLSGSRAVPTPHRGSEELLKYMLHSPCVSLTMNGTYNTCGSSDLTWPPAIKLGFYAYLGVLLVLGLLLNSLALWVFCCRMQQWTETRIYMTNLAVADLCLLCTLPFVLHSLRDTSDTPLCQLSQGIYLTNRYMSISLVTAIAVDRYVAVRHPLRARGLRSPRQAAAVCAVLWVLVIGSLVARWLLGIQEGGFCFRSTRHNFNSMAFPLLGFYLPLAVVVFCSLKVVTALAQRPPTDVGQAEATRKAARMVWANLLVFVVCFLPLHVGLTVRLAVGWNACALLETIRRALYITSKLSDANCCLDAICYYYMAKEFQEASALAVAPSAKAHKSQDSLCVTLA

CC(/C=C1\SC(=S)N(CCCC(=O)Nc2ccc(C(=O)O)c(O)c2)C1=O)=C\c1ccccc1 [ML145]
effect of pre-exposure on response of cells to 1μM CXCL17 (PGE2-treated THP-1 cells; 1 μM ML145, 15 minutes pre-incubation): no inhibitory effect
effect of pre-treatment on monocyte migration to CXCL17 (primary human monocytes): unaffected

N#Cc1cc(NC(=O)C(=O)O)c(Cl)c(NC(=O)C(=O)O)c1 [lodoxamide]
endocytosis of GPR35 (3xHA-GPR35; 1 μM and 10μM): Significant endocytosis
endocytosis of GPR35, direct comparison (3xHA-GPR35; 1 μM): significant endocytosis
pEC50, inositol phosphate production (human GPR35a [1]): 8.64 +/- 0.08
pEC50, inositol phosphate production (human GPR35a [2]): 9.13 +/- 0.24
pEC50, inositol phosphate production (GPR35b): 9.05 +/- 0.07

CCCOc1ccccc1-c1nc2nn[nH]c2c(=O)[nH]1 [zaprinast]
EC50 (rat GPR35): 91.2 nM
EC50 (mouse GPR35): 1050 nM

CCL2: chemokine purchased from Peprotech EC
forward migration index (FMI‖) versus basal (THP-1 cells; 1μM): significant response
cell migration versus basal (THP-1 cells; gradient from 1μl of 1μM, 1 hour): many more cells were observed to migrate
forward migration index (FMI‖) versus basal (PGE2-treated THP-1 cells; 1μM, PGE2-treated THP-1): significantly greater than the basal response
increase in the number of migrating cells versus basal (PGE2-treated THP-1 cells; 1μM, PGE2-treated THP-1): 6 fold

B1: CCL15: CC-chemokine with extended N-terminus, purchased from Peprotech EC (protein, UniProt Q16663 22-113, looked up)
C-C motif chemokine 15: QFTNDAETELMMSKLPLENPVVLNSFHFAADCCTSYISQSIPCSLMKSYFETSSECSKPGVIFLTKKGRQVCAKPSGPGVQDCMKKLKPYSI
cleavage by chymase [3]: cleaved
effect of chymase cleavage on chemotactic potency (CCR1): increased potency

B2: CCL23: CC-chemokine with extended N-terminus, purchased from Peprotech EC (protein, UniProt P55773 22-120, looked up)
C-C motif chemokine 23: RVTKDAETEFMMSKLPLENPVLLDRFHATSADCCISYTPRSIPCSLLESYFETNSECSKPGVIFLTKKGRRFCANPSDKQVQVCMRMLKLDTRIKTRKN
cleavage by chymase [3]: cleaved
effect of chymase cleavage on chemotactic potency (CCR1): increased potency
